# Data as given in ChEMBL document CHEMBL5038582, “Adamantyl Isothiocyanates as Mutant p53 Rescuing Agents and Their Structure-Activity Relationships” (J Med Chem, 2021).
# The source made the active and inactive calls. The calls are words filed in the database; no cut-off is given here.
# Legend:
# MDA-MB-231 [1] = assay: Antiproliferative activity against human MDA-MB-231 cells expressing p53 R280K mutant assessed as inhibition of cell growth at 10 to 50 uM incubated for 24 to 72 hrs by WST-1 assay; assay type: functional, cell-based; settings: dose 10-50 µM, time 24-72 hrs
# Procedure, shortened: (§1)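 WST-1 proliferation assay. Compound diluted in DMSO so that 10 μl of stock in 1 ml of cells (40,000 cells/ml) gives the test concentration at 1% DMSO. Cells plated at 4,000/well in duplicate and incubated at 37 °C for 24 h or 72 h. Result given as % of the 1% DMSO control.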
# [2] = Octanol-water partition coefficient, logP of the compound by HPLC-MS analysis; assay type: physicochemical; settings: for logP: 18 h
# Procedure, shortened: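 Compound (10 µL of 10 mM DMSO stock) added to 0.5 mL octanol plus 0.5 mL sodium phosphate buffer pH 7.4. Stirred 18 h, centrifuged 2 h at 3600 rpm. Concentration in each phase measured by LC-MS on a C18 column.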
# MCF7 [3] = assay: Downregulation of p53 expression in human MCF7 cells at 6 to 12 uM measured after 24 hrs by immunoblot analysis; assay type: functional, cell-based; settings: dose 6-12 µM
# Procedure, shortened: (§2)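 24 h exposure to 6 or 12 μM, DMSO control. Lysis in Tris pH 8.0/NaCl/glycerol/NP-40/EDTA buffer with protease inhibitors. 20 µg (MDA-MB-231, MDA-MB-468) or 50 µg (MCF-7) of lysate run on 4-12% SDS-PAGE. Blot probed with p53 DO-1, GAPDH used for reprobe/loading. Triplicate experiments.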
# MCF7 [4] = assay: Induction of apoptosis in human MCF-7 cells expressing wild type p53 assessed increase in number of Annexin-V stained cells at 6 to 12 uM incubated for 24 hrs by AnnexinV-FITC and PI staining based flow cytometry; assay type: functional, cell-based; settings: dose 6-12 µM
# Procedure, shortened: (§3)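 24 h treatment, DMSO control. Cells scraped, washed in PBS, then given fluorochrome-conjugated Annexin V for 15 min at RT in the dark, followed by PI (0.1 µg/ml) in binding buffer. Read by flow cytometry on LSRFortessa. Annexin V-positive cells expressed relative to the DMSO control.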
# MDA-MB-231 [5] = assay: Downregulation of p53 R280K mutant expression in human MDA-MB-231 cells at 6 to 12 uM measured after 24 hrs by immunoblot analysis; settings: dose 6-12 µM
# MDA-MB-231 [6] = assay: Induction of apoptosis in human MDA-MB-231 cells expressing p53 R280K mutant assessed increase in number of Annexin-V stained cells at 6 to 12 uM incubated for 24 hrs by AnnexinV-FITC and PI staining based flow cytometry; assay type: functional, cell-based; settings: dose 6-12 µM; procedure, shortened: as §3
# MDA-MB-468 [7] = assay: Downregulation of p53 R273H mutant expression in human MDA-MB-468 cells at 6 to 12 uM measured after 24 hrs by immunoblot analysis; assay type: functional, cell-based; settings: dose 6-12 µM; procedure, shortened: as §2
# MDA-MB-468 [8] = assay: Induction of apoptosis in human MDA-MB-468 cells expressing p53 R273H mutant assessed increase in number of Annexin-V stained cells at 6 to 12 uM incubated for 24 hrs by AnnexinV-FITC and PI staining based flow cytometry; assay type: functional, cell-based; settings: dose 6-12 µM; procedure, shortened: as §3
# MDA-MB-231 [9] = assay: Antiproliferative activity against human MDA-MB-231 cells expressing p53 R280K mutant assessed as inhibition of cell growth incubated for 72 hrs by WST-1 assay; assay type: functional, cell-based; settings: MDA-MB-231, 72 h
# Procedure, shortened: (§4)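 WST-1 proliferation assay. Compound diluted in DMSO and added to cells at 1% DMSO final. 4,000 cells/well in duplicate; DMSO-only wells as control, cell-free medium wells for background.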
# MDA-MB-231 [10] = assay: Antiproliferative activity against human MDA-MB-231cells expressing p53 R280K mutant assessed as inhibition of cell growth at 10 to 50 uM incubated for 24 hrs by WST-1 assay; assay type: functional, cell-based; settings: dose 10-50 µM; procedure, shortened: as §1
# MDA-MB-231 [11] = assay: Antiproliferative activity against human MDA-MB-231 cells expressing p53 R280K mutant assessed as inhibition of cell growth incubated for 24 hrs by WST-1 assay; assay type: functional, cell-based; settings: MDA-MB-231, 24 h; procedure, shortened: as §4
# MDA-MB-468 [12] = assay: Induction of apoptosis in human MDA-MB-468 cells expressing p53 R273H mutant assessed fold increase in number of Annexin-V stained cells at 6 to 12 uM incubated for 24 hrs by AnnexinV-FITC and PI staining based flow cytometry relative to control; assay type: functional; settings: dose 6-12 µM; procedure, shortened: as §3
# MCF7 [13] = assay: Antiproliferative activity against human MCF7 cells expressing WT p53 assessed as inhibition of cell growth at 10 to 50 uM incubated for 24 to 72 hrs by WST-1 assay; assay type: functional, cell-based; settings: dose 10-50 µM, time 24-72 hrs; procedure, shortened: as §1
# MDA-MB-231 [14] = assay: Induction of apoptosis in human MDA-MB-231 cells expressing p53 R280K mutant assessed fold increase in number of Annexin-V stained cells at 6 to 12 uM incubated for 24 hrs by AnnexinV-FITC and PI staining based flow cytometry relative to control; assay type: functional; settings: dose 6-12 µM; procedure, shortened: as §3
# MCF7 [15] = assay: Induction of apoptosis in human MCF7 cells expressing wild type p53 assessed as increase in cleaved PARP1 level at 6 to 12 uM measured after 24 hrs by western blotting analysis; assay type: functional, cell-based; settings: dose 6-12 µM
# Procedure, shortened: (§5)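 Cells treated with DMSO or compound at 6 or 12 µM for 24 h, then lysed in Tris-Cl pH 8.0/NaCl/glycerol/NP-40/EDTA buffer with protease inhibitors. 100 µg lysate resolved on 4-12% SDS-PAGE and blotted to PVDF. Probed with anti-PARP or anti-caspase 3, then HRP secondary and ECL. GAPDH reprobe as control.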
# MCF7 [16] = assay: Induction of apoptosis in human MCF7 cells expressing wild type p53 assessed as decrease in level of uncleaved PARP1 level at 6 to 12 uM measured after 24 hrs by western blotting analysis; assay type: functional, cell-based; settings: dose 6-12 µM; procedure, shortened: as §5
# MDA-MB-231 [17] = assay: Induction of apoptosis in human MDA-MB-231 cells expressing p53 R280K mutant assessed as decrease in level of uncleaved caspase 3 level at 6 to 12 uM measured after 24 hrs by western blotting analysis; assay type: functional, cell-based; settings: dose 6-12 µM; procedure, shortened: as §5
# MDA-MB-468 [18] = assay: Induction of apoptosis in human MDA-MB-468 cells expressing p53 R273H mutant assessed as increase in level of cleaved PARP1 level at 6 to 12 uM measured after 24 hrs by western blotting analysis; assay type: functional, cell-based; settings: dose 6-12 µM; procedure, shortened: as §5
# MDA-MB-468 [19] = assay: Induction of apoptosis in human MDA-MB-468 cells expressing p53 R273H mutant assessed as decrease in level of uncleaved caspase 3 level at 6 to 12 uM measured after 24 hrs by western blotting analysis; assay type: functional, cell-based; settings: dose 6-12 µM; procedure, shortened: as §5
# MDA-MB-231 [20] = assay: Induction of apoptosis in human MDA-MB-231 cells expressing p53 R280K mutant assessed as increase in level of cleaved PARP1 level at 6 to 12 uM measured after 24 hrs by western blotting analysis; assay type: functional, cell-based; settings: dose 6-12 µM; procedure, shortened: as §5
# MCF7 [21] = assay: Upregulation of p53 expression in human MCF7 cells at 6 to 12 uM measured after 24 hrs by immunoblot analysis; assay type: functional, cell-based; settings: dose 6-12 µM
# Procedure, shortened: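 Cells treated with DMSO or compound at 6 or 12 µM for 24 h and lysed. 50 µg MCF-7 lysate resolved by SDS-PAGE and probed with p53 DO-1 antibody. Reprobed with anti-GAPDH as loading control. Run in triplicate.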
# MDA-MB-468 [22] = assay: Antiproliferative activity against human MDA-MB-468 cells expressing p53 R273H mutant assessed as inhibition of cell growth at 10 to 50 uM incubated for 24 to 72 hrs by WST-1 assay; assay type: functional, cell-based; settings: dose 10-50 µM, time 24-72 hrs; procedure, shortened: as §1
# MDA-MB-231 [23] = assay: Antiproliferative activity against human MDA-MB-231 cells expressing p53 R280K mutant assessed as inhibition of cell growth at 24 to 48 uM incubated for 72 hrs by WST-1 assay; assay type: functional; settings: dose 24-48 µM; procedure, shortened: as §1
smiles,measurement,setting,value
CC(N=C=S)C12CC3CC(CC(C3)C1)C2 (stereo not drawn),Activity,MDA-MB-231 [1],inactive
S=C=NCCOC12CC3CC(CC(C3)C1)C2,Activity,MDA-MB-231 [1],inactive
same,logP at 18 h,[2],3.73
S=C=NC12CC3CC(CC(C3)C1)C2,inhibition,MCF7 [3],inactive
same,Activity,MCF7 [4],inactive
same,p53 R280K downregulation (active/not active),MDA-MB-231 [5],inactive
same,Activity,MDA-MB-231 [1],inactive
same,Activity,MDA-MB-231 [6],inactive
same,inhibition,MDA-MB-468 [7],inactive
same,Activity,MDA-MB-468 [8],inactive
CC12CC3CC(C)(C1)CC(N=C=S)(C3)C2,Activity,MDA-MB-231 [1],inactive
S=C=NC1C2CC3CC(C2)CC1C3 (stereo not drawn),Activity,MDA-MB-231 [1],inactive
S=C=NCCC12CC3CC(CC(C3)C1)C2,inhibition,MCF7 [3],inactive
same,Activity,MCF7 [4],inactive
same,p53 R280K downregulation (active/not active),MDA-MB-231 [5],Active
same,IC50,MDA-MB-231 [9],12 µM
same,Activity,MDA-MB-231 [10],Dose-Dependent Effect
same,IC50,MDA-MB-231 [11],24 µM
same,fold change (FC),MDA-MB-468 [12],2
same,Activity,MCF7 [13],inactive
same,inhibition,MDA-MB-468 [7],Active
same,fold change (FC),MDA-MB-231 [14],2
S=C=Nc1ccc(C23CC4CC(CC(C4)C2)C3)cc1,Activity,MDA-MB-231 [10],Dose-Dependent Effect
same,logP,[2],6.34
S=C=NCCc1ccccc1,Activity,MCF7 [15],Active
same,p53 R280K downregulation (active/not active),MDA-MB-231 [5],Active
same,Activity,MDA-MB-231 [1],Active
same,Activity,MCF7 [16],Active
same,Activity,MDA-MB-231 [17],Active
same,Activity,MDA-MB-468 [18],Active
same,Activity,MDA-MB-468 [19],Active
same,Activity,MCF7 [13],Active
same,inhibition,MDA-MB-468 [7],Active
same,Activity,MDA-MB-231 [20],Active
same,Activity,MCF7 [21],Active
CCCC(CN=C=S)C1C2CC3CC(C2)CC1C3 (stereo not drawn),Activity,MDA-MB-231 [1],inactive
same,logP,[2],6.77
CC(C)(COC12CC3CC(CC(C3)C1)C2)N=C=S,Activity,MDA-MB-231 [1],inactive
O=C(CC12CC3CC(CC(C3)C1)C2)N=C=S,Activity,MDA-MB-231 [1],inactive
same,logP,[2],3.73
O=C1CNC(=S)N1CCC12CC3CC(CC(C3)C1)C2,inhibition,MCF7 [3],inactive
same,Activity,MCF7 [4],inactive
same,p53 R280K downregulation (active/not active),MDA-MB-231 [5],inactive
same,Activity,MDA-MB-231 [1],inactive
same,Activity,MDA-MB-468 [22],inactive
same,Activity,MDA-MB-231 [6],inactive
same,logP at 18 h,[2],3.73
same,Activity,MCF7 [13],inactive
same,inhibition,MDA-MB-468 [7],inactive
same,Activity,MDA-MB-468 [8],inactive
C1C2CC3CC1CC(C2)C3,Activity,MDA-MB-231 [1],inactive
same,Activity,MDA-MB-468 [22],inactive
same,Activity,MCF7 [13],inactive
S=C=NCC12CC3CC(CC(C3)C1)C2,inhibition,MCF7 [3],inactive
same,Activity,MCF7 [4],inactive
same,p53 R280K downregulation (active/not active),MDA-MB-231 [5],Active
same,Activity,MDA-MB-231 [10],Dose-Dependent Effect
same,IC50,MDA-MB-231 [11],24 µM
same,fold change (FC),MDA-MB-468 [12],2
same,Activity,MCF7 [13],Active
same,inhibition,MDA-MB-468 [7],Active
same,fold change (FC),MDA-MB-231 [14],2
same,inhibition (INH),MDA-MB-231 [23],50%
